According to ChEMBL document CHEMBL1165943, “Design and synthesis of new anticancer pyrimidines with multiple-kinase inhibitory effect” (Bioorg Med Chem, 2010):

Experiments:
SR [1] = assay: Growth inhibition of human SR cells after 48 hrs by sulforhodamine B assay; type: functional
Method in brief: (§1)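 Cells grown in RPMI 1640 with 5% FBS and 2 mM L-glutamine, seeded at 5,000–40,000 cells/well according to doubling time. After 24 h, time-zero plates are TCA-fixed. Five concentrations (10-fold or ½log dilutions, DMSO stocks) are applied for 48 h at 37 °C, 5% CO₂. Cells are TCA-fixed, SRB-stained and read at 515 nm. IC₅₀ is taken from [(Ti−Tz)/(C−Tz)]×100 = 50.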

SR [2] = assay: Cytotoxicity against human SR cells assessed as cell growth at 1 uM after 48 hrs by sulforhodamine B assay; type: functional; settings: read-out: Activity
MCF7 [3] = assay: Cytotoxicity against human MCF7 cells assessed as cell growth at 0.01 uM after 48 hrs by sulforhodamine B assay; type: functional; settings: MCF7, 48 h, read-out: Activity
[4] = Cytotoxicity against human RPMI8266 cells assessed as cell growth at 100 nM after 48 hrs by sulforhodamine B assay; type: functional; settings: read-out: Activity
PC-3 [5] = assay: Growth inhibition of human PC3 cells after 48 hrs by sulforhodamine B assay; type: functional, cell-based
A549 = assay: Cytotoxicity against human A549 cells assessed as cell growth at 0.001 uM after 48 hrs by sulforhodamine B assay; type: functional; settings: A549, 48 h, read-out: Activity
NCI-H226 = assay: Cytotoxicity against human NCI-H226 cells assessed as cell growth at 0.01 uM after 48 hrs by sulforhodamine B assay; type: functional; settings: NCI-H226, 48 h, read-out: Activity
NCI-H23 = assay: Cytotoxicity against human NCI-H23 cells assessed as cell growth at 100 nM after 48 hrs by sulforhodamine B assay; type: functional; settings: NCI-H23, 48 h, read-out: Activity
PC-3 [6] = assay: Cytotoxicity against human PC3 cells assessed as cell growth at 0.001 uM after 48 hrs by sulforhodamine B assay; type: functional; settings: PC-3, 48 h, read-out: Activity
MCF7 [7] = assay: Growth inhibition of human MCF7 cells after 48 hrs by sulforhodamine B assay; type: functional; settings: MCF7, 48 h; method in brief: as §1
HCC 2998 [8] = assay: Cytotoxicity against human HCC2998 cells assessed as cell growth at 100 nM after 48 hrs by sulforhodamine B assay; type: functional; settings: HCC 2998, 48 h, read-out: Activity
CCRF-CEM [9] = assay: Cytotoxicity against human CCRF-CEM cells assessed as cell growth at 0.001 uM after 48 hrs by sulforhodamine B assay; type: functional; settings: read-out: Activity
RXF 393 [10] = assay: Cytotoxicity against human RXF393 cells assessed as cell growth at 10 uM after 48 hrs by sulforhodamine B assay; type: functional; settings: RXF 393, 48 h, read-out: Activity
CCRF-CEM [11] = assay: Cytotoxicity against human CCRF-CEM cells assessed as cell growth at 10 uM after 48 hrs by sulforhodamine B assay; type: functional; settings: read-out: Activity
HCC 2998 [12] = assay: Growth inhibition of human HCC2998 cells after 48 hrs by sulforhodamine B assay; type: functional; settings: HCC 2998, 48 h; method in brief: as §1
PC-3 [13] = assay: Cytotoxicity against human PC3 cells assessed as cell growth at 1 uM after 48 hrs by sulforhodamine B assay; type: functional; settings: PC-3, 48 h, read-out: Activity
[14] = Cytotoxicity against human […] cells assessed as cell growth at 10 uM after 48 hrs by sulforhodamine B assay; type: functional; settings: read-out: Activity
RXF 393 [15] = assay: Cytotoxicity against human RXF393 cells assessed as cell growth at 0.01 uM after 48 hrs by sulforhodamine B assay; type: functional; settings: RXF 393, 48 h, read-out: Activity
[16] = Cytotoxicity against human RPMI8266 cells assessed as cell growth at 0.01 uM after 48 hrs by sulforhodamine B assay; type: functional; settings: read-out: Activity
[17] = target: Aurora kinase A (Homo sapiens) (UniProt O14965); assay: Inhibition of Aurora A at 10 uM by HotSpot assay
[18] = target: Proto-oncogene tyrosine-protein kinase receptor Ret (Homo sapiens) (UniProt P07949); assay: Inhibition of RET at 10 uM by HotSpot assay
[19] = target: Ephrin type-A receptor 1 (Homo sapiens) (UniProt P21709); assay: Inhibition of EPHA1 at 10 uM by HotSpot assay
[20] = Inhibition of PKA at 10 uM by HotSpot assay
[21] = target: Serine/threonine-protein kinase mTOR (Homo sapiens) (UniProt P42345); assay: Inhibition of mTOR at 10 uM by HotSpot assay
[22] = target: Receptor-type tyrosine-protein kinase FLT3 (Homo sapiens) (UniProt P36888); assay: Inhibition of FLT3 at 10 uM by HotSpot assay
[23] = target: Proto-oncogene tyrosine-protein kinase Src (Homo sapiens) (UniProt P12931); assay: Inhibition of c-SRC at 10 uM by HotSpot assay
[24] = target: Macrophage colony-stimulating factor 1 receptor (Homo sapiens) (UniProt P07333); assay: Inhibition of FMS at 10 uM by HotSpot assay
[25] = target: Angiopoietin-1 receptor (Homo sapiens) (UniProt Q02763); assay: Inhibition of TIE2 at 10 uM by HotSpot assay
[26] = target: Tyrosine-protein kinase SYK (Homo sapiens) (UniProt P43405); assay: Inhibition of SYK at 10 uM by HotSpot assay
[27] = target: DNA-dependent protein kinase catalytic subunit (Homo sapiens) (UniProt P78527); assay: Inhibition of DNA-PK at 10 uM by HotSpot assay
[28] = target: Insulin receptor (Homo sapiens) (UniProt P06213); assay: Inhibition of IR at 10 uM by HotSpot assay
[29] = target: Tyrosine-protein kinase JAK3 (Homo sapiens) (UniProt P52333); assay: Inhibition of JAK3 at 10 uM by HotSpot assay
[30] = target: Protein-tyrosine kinase 2-beta (Homo sapiens) (UniProt Q14289); assay: Inhibition of PTK2B at 10 uM by HotSpot assay
[31] = target: Inhibitor of nuclear factor kappa-B kinase subunit beta (Homo sapiens) (UniProt O14920); assay: Inhibition of IKK-beta at 10 uM by HotSpot assay
[32] = target: Proto-oncogene tyrosine-protein kinase ROS (Homo sapiens) (UniProt P08922); assay: Inhibition of ROS at 10 uM by HotSpot assay
[33] = target: Mast/stem cell growth factor receptor Kit (Homo sapiens) (UniProt P10721); assay: Inhibition of c-Kit at 10 uM by HotSpot assay
[34] = target: Serine/threonine-protein kinase B-raf (Homo sapiens) (UniProt P15056); assay: Inhibition of B-Raf at 10 uM by HotSpot assay
[35] = target: Vascular endothelial growth factor receptor 2 (Homo sapiens) (UniProt P35968); assay: Inhibition of KDR at 10 uM by HotSpot assay
[36] = target: Tyrosine-protein kinase Lck (Homo sapiens) (UniProt P06239); assay: Inhibition of LCK at 10 uM by HotSpot assay
[37] = read-out: LC50 (the source's name)

Aurora kinase A (Homo sapiens), sequence (O14965 whole entry): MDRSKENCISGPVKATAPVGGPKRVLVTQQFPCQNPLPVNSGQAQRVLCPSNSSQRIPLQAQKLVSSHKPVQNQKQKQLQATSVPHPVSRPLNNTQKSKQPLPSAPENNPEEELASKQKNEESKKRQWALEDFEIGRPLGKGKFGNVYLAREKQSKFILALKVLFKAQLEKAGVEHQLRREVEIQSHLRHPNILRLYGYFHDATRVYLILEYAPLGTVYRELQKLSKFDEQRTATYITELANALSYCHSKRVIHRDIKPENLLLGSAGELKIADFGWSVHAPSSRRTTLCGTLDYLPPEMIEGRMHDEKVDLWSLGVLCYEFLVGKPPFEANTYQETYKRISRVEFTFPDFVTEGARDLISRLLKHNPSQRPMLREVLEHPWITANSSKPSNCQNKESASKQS
Receptor-type tyrosine-protein kinase FLT3 (Homo sapiens), sequence (P36888 whole entry): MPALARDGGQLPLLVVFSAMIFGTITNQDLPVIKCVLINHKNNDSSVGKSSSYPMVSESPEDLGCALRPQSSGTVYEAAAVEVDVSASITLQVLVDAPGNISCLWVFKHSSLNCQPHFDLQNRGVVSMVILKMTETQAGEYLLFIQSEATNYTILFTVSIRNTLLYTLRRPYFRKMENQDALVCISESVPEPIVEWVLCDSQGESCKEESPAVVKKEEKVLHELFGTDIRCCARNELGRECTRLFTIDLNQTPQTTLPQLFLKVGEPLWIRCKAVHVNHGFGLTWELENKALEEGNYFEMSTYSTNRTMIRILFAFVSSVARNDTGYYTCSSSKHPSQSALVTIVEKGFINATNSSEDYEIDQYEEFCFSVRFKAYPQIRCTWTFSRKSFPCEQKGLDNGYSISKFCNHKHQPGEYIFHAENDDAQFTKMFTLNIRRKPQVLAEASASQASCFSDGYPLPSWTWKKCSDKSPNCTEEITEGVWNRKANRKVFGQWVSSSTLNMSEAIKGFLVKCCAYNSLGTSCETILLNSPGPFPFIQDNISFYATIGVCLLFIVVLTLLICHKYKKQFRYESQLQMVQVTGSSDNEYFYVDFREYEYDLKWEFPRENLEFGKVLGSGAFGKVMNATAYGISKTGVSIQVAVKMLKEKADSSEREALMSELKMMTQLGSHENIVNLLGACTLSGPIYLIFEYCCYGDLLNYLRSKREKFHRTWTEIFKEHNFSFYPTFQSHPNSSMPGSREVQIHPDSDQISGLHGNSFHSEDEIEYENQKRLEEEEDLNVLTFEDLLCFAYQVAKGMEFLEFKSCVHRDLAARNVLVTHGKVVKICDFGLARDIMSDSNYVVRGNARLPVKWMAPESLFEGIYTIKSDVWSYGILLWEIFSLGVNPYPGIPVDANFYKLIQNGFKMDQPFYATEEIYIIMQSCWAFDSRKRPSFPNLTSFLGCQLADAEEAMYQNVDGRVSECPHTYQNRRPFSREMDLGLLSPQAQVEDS
Ephrin type-A receptor 1 (Homo sapiens), sequence (P21709 whole entry): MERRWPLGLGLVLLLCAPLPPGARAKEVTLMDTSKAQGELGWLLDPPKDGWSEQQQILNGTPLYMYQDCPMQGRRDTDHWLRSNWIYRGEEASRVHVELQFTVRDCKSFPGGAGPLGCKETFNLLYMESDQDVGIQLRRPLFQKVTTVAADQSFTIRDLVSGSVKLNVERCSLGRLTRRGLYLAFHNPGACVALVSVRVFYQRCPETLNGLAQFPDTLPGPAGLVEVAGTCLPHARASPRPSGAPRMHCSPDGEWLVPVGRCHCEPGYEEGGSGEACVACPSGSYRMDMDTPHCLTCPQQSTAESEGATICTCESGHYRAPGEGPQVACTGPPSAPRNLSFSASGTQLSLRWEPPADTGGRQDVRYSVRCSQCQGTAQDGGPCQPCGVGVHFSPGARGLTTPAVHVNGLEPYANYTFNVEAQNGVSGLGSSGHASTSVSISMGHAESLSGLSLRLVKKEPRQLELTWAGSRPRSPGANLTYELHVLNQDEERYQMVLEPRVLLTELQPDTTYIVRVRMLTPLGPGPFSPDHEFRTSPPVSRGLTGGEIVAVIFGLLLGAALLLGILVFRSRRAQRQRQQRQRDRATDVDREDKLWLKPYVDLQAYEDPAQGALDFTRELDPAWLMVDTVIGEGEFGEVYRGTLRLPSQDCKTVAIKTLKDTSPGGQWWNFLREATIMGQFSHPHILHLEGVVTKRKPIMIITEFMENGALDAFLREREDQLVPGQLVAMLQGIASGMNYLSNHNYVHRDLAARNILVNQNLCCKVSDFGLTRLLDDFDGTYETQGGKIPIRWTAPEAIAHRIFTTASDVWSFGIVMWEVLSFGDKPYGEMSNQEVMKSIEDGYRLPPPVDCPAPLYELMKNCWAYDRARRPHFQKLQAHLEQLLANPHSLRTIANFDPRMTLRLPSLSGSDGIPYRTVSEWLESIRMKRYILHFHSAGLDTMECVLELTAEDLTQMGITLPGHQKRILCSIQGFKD
Macrophage colony-stimulating factor 1 receptor (Homo sapiens), sequence (P07333 whole entry): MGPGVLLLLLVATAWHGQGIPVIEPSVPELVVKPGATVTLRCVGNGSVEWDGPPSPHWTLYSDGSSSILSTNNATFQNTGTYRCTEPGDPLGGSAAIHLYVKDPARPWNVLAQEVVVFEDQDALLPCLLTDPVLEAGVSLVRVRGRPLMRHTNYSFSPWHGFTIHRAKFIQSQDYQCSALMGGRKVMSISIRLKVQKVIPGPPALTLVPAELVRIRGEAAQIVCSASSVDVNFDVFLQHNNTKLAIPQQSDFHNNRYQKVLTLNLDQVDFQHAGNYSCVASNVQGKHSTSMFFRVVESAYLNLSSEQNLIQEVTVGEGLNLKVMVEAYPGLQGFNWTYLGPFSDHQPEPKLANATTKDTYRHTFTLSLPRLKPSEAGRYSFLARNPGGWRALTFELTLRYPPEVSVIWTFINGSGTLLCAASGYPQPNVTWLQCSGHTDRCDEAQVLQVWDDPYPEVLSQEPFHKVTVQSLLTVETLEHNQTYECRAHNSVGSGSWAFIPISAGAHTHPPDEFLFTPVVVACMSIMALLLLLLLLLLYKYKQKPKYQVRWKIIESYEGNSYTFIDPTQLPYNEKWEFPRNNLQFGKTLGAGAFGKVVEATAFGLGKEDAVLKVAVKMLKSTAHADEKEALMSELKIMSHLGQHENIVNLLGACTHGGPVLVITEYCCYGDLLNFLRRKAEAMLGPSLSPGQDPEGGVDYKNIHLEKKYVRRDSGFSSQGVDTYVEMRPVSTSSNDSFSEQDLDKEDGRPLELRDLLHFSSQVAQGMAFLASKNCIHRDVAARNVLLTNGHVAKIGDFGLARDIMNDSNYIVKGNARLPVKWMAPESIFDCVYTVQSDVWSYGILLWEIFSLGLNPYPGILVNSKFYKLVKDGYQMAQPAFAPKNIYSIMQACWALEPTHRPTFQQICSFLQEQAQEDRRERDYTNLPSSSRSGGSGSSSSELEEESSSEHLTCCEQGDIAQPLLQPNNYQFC
Serine/threonine-protein kinase B-raf (Homo sapiens), sequence (P15056 whole entry): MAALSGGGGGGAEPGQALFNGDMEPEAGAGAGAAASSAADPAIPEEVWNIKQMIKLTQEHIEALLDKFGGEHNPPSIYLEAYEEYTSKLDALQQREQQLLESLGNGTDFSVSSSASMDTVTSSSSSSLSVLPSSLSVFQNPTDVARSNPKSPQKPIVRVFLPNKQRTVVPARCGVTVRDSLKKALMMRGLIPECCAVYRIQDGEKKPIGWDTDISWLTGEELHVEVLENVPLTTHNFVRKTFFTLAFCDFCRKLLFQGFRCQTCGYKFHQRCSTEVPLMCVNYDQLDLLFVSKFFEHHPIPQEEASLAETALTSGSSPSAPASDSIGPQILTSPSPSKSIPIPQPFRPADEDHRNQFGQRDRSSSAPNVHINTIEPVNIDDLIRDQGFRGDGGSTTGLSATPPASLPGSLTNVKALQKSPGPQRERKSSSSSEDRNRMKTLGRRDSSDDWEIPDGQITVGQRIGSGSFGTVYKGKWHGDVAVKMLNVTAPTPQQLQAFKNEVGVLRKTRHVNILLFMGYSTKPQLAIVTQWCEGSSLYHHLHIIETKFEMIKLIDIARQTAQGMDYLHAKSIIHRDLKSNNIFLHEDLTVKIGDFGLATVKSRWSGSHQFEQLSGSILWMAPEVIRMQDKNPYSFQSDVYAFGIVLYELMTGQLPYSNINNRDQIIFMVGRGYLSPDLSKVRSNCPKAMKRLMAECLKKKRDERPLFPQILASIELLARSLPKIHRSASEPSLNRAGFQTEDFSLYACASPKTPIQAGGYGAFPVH
Mast/stem cell growth factor receptor Kit (Homo sapiens), sequence (P10721 whole entry): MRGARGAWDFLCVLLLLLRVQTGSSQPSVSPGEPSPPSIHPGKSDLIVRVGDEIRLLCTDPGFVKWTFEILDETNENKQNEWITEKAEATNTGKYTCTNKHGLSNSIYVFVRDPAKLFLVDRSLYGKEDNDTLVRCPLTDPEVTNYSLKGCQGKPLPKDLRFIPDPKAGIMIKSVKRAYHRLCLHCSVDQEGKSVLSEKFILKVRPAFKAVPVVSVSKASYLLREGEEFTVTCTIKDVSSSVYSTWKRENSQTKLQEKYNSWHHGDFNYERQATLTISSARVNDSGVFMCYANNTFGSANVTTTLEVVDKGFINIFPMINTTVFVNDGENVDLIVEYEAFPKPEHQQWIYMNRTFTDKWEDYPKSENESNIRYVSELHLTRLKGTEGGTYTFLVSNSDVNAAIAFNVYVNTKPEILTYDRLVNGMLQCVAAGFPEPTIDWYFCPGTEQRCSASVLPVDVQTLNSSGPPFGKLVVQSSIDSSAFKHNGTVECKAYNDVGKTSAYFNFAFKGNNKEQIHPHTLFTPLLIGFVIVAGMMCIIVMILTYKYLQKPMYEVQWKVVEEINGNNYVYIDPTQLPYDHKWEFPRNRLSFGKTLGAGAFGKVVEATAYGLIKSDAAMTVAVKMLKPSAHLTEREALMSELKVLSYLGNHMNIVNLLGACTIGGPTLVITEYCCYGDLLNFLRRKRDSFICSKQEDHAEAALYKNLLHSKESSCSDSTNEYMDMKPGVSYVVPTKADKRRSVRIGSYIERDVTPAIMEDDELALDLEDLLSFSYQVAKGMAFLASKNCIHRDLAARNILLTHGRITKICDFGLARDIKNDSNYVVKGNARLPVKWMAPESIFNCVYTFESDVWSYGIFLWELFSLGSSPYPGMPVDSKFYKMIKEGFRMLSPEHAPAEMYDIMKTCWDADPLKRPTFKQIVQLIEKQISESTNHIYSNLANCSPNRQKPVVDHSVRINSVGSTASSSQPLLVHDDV

CC(=O)c1ccccc1-c1ccc(-c2ccnc(NC(=O)Nc3cc(N4CCOCC4)cc(C(F)(F)F)c3)n2)cn1
GI50 (SR [1]): > 100 µM | TGI (SR [1]): > 100 µM | CC50 (SR [1]; [37]): > 100 µM | growth at 1 µM (SR [2]): 78% | growth at 0.01 µM (MCF7 [3]): 101% | growth at 0.1 µM [4]: 79% | GI50 (PC-3 [5]; Homo sapiens, PC-3, 48 h): > 100 µM | IC50 (PC-3 [5]; pc-3): Not Active | growth at 0.001 µM (A549): 94% | growth at 0.01 µM (NCI-H226): 108% | growth at 0.1 µM (NCI-H23): 83% | growth at 0.001 µM (PC-3 [6]): 101% | GI50 (MCF7 [7]): > 100 µM | TGI (MCF7 [7]): > 100 µM | CC50 (MCF7 [7]; [37]): > 100 µM | growth at 0.1 µM (HCC 2998 [8]): 117% | growth at 0.001 µM (CCRF-CEM [9]): 98% | growth at 10 µM (RXF 393 [10]): -16% | growth at 10 µM (CCRF-CEM [11]): 97% | GI50 (HCC 2998 [12]): > 100 µM | TGI (HCC 2998 [12]): > 100 µM | CC50 (HCC 2998 [12]; [37]): > 100 µM | growth at 1 µM (PC-3 [13]): 78% | growth at 10 µM [14]: 89% | growth at 0.01 µM (RXF 393 [15]): 108% | growth at 0.01 µM [16]: 104%

CC(=O)Nc1cccc(-c2ccc(-c3ccnc(NC(=O)Nc4cc(C(F)(F)F)cc(C(F)(F)F)c4)n3)cn2)c1.Cl
inhibition [17]: 60% | inhibition [18]: < 50% | inhibition [19]: < 50% | inhibition [20]: < 50% | inhibition [21]: < 50% | inhibition [22]: 50% | inhibition [23]: 60% | inhibition [24]: < 50% | inhibition [25]: < 50% | inhibition [26]: < 50% | inhibition [27]: < 50% | inhibition [28]: < 50% | inhibition [29]: < 50% | inhibition [30]: < 50% | inhibition [31]: < 50% | inhibition [32]: < 50% | inhibition [33]: < 50% | inhibition [34]: < 50% | inhibition [35]: 50% | inhibition [36]: 70%
